{"source": "paper PMC9123937", "about": "(International Journal of Nanomedicine, 2022)", "key": {"MHCC-97H cells [1]": {"tested_on": "MHCC-97H cells", "assay": "Cytotoxicity study", "assay_type": "cell-based", "settings": "Homo sapiens, MHCC97H, 96 h, read-out: 96-hour inhibition rate", "outline": "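MHCC-97H cells seeded at 3×10^3 cells/well in 96-well plates and cultured 24 h. Test compound added at final 0, 6.25, 12.5, 25, 50 or 100 μg/mL for 24, 48, 72 or 96 h at 37°C, with 0.1% DMSO as negative control. MTT (5 mg/mL stock) added for 3.5 h at 37°C, formazan dissolved in DMSO, absorbance read at 490 nm.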"}, "MHCC-97H cells [2]": {"tested_on": "MHCC-97H cells", "assay": "Apoptosis assay", "assay_type": "cell-based, human", "settings": "24 h", "outline": "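MHCC-97H cells (high-glucose DMEM, 10% FBS, 37°C, 5% CO2) seeded at 2×10^5 cells/well in 6-well plates and cultured 24 h. Test compound added at 5, 10 or 20 μmol/L for a further 24 h, with 0.1% DMSO and medium controls. Harvested cells stained with Annexin V-FITC and PI for 15 min in the dark in binding buffer, then analysed by flow cytometry.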"}}, "data": [{"molecule": "COc1cc(/C=C/C(=O)CC(=O)/C=C/c2ccc(O)c(OC)c2)ccc1O", "note": "[CU, curcumin]", "values": [{"measurement": "inhibition at 100 µg/mL", "setting": "MHCC-97H cells [1]", "result": "68.2 ± 1.19", "unit": "%"}, {"measurement": "apoptosis rate", "setting": "MHCC-97H cells [2]; 5 μmol/L", "result": "17.29 ± 0.66", "unit": "%"}, {"measurement": "apoptosis rate", "setting": "MHCC-97H cells [2]; 10 μmol/L", "result": "25.74 ± 0.61", "unit": "%"}, {"measurement": "apoptosis rate", "setting": "MHCC-97H cells [2]; 20 μmol/L", "result": "33.11 ± 1.00", "unit": "%"}]}]}
